Experimental data reported in ChEMBL document CHEMBL1671676, “In vitro activity of nemonoxacin, a novel nonfluorinated quinolone, against 2,440 clinical isolates” (2009).
≈ marks a conversion by molar mass, not a printed value.

Tests used:
Assay type in all cases: functional
Staphylococcus aureus [1] = test: Antibacterial activity against methicillin-resistant Staphylococcus aureus by CLSI M7-A7 broth microdilution method
Acinetobacter baumannii [2] = test: Antibacterial activity against Acinetobacter baumannii assessed as percent cumulative susceptible isolates at minimum inhibitory concentration of 16 ug/ml by CLSI broth microdilution method; set-up: scale not given: the % may be the effect or the level left
Staphylococcus aureus [3] = test: Antibacterial activity against methicillin-resistant Staphylococcus aureus assessed as percent cumulative susceptible isolates at minimum inhibitory concentration of 1 ug/ml by CLSI broth microdilution method; set-up: scale not given: the % may be the effect or the level left
Enterobacter cloacae [4] = test: Antibacterial activity against Enterobacter cloacae assessed as percent cumulative susceptible isolates at minimum inhibitory concentration of 8 ug/ml by CLSI broth microdilution method; set-up: scale not given: the % may be the effect or the level left
Staphylococcus aureus [5] = test: Antibacterial activity against methicillin-resistant Staphylococcus aureus assessed as percent cumulative susceptible isolates at minimum inhibitory concentration of 0.03 ug/ml by CLSI broth microdilution method; set-up: scale not given: the % may be the effect or the level left
How it was run: (§1)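 Clinical isolates tested by CLSI broth microdilution using 96-well panels of doubling drug dilutions in cation-adjusted Mueller-Hinton broth with 5% lysed horse blood. MIC was read from these panels. Panel quality control used CLSI ATCC strains, including S. pneumoniae 49619, S. aureus 29213, E. faecalis 29212 and E. coli 25922. Cumulative percentages of isolates were tabulated at each MIC.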

Acinetobacter baumannii [6] = test: Antibacterial activity against Acinetobacter baumannii assessed as percent cumulative susceptible isolates at minimum inhibitory concentration of 1 ug/ml by CLSI broth microdilution method; set-up: scale not given: the % may be the effect or the level left
Enterococcus faecium [7] = test: Antibacterial activity against Enterococcus faecium assessed as percent cumulative susceptible isolates at minimum inhibitory concentration of 4 ug/ml by CLSI broth microdilution method; set-up: scale not given: the % may be the effect or the level left
Escherichia coli [8] = test: Antibacterial activity against Escherichia coli assessed as percent cumulative susceptible isolates at minimum inhibitory concentration of 0.06 ug/ml by CLSI broth microdilution method; set-up: scale not given: the % may be the effect or the level left
[9] = tested on: Staphylococcus epidermidis; test: Antibacterial activity against methicillin-resistant Staphylococcus epidermidis assessed as percent cumulative susceptible isolates at minimum inhibitory concentration of […] by CLSI broth microdilution method; set-up: scale not given: the % may be the effect or the level left
Klebsiella oxytoca = test: Antibacterial activity against Klebsiella oxytoca assessed as percent cumulative susceptible isolates at minimum inhibitory concentration of 0.06 ug/ml by CLSI broth microdilution method; set-up: scale not given: the % may be the effect or the level left
Staphylococcus aureus [10] = test: Antibacterial activity against hospital-associated methicillin-resistant Staphylococcus aureus assessed as percent cumulative susceptible isolates at minimum inhibitory concentration of 0.06 ug/ml by CLSI broth microdilution method; set-up: scale not given: the % may be the effect or the level left
Staphylococcus aureus [11] = test: Antibacterial activity against methicillin-susceptible Staphylococcus aureus assessed as percent cumulative susceptible isolates at minimum inhibitory concentration of 1 ug/ml by CLSI broth microdilution method; set-up: scale not given: the % may be the effect or the level left
Staphylococcus aureus [12] = test: Antibacterial activity against community-associated methicillin-resistant Staphylococcus aureus assessed as percent cumulative susceptible isolates at minimum inhibitory concentration of 0.06 ug/ml by CLSI broth microdilution method; set-up: scale not given: the % may be the effect or the level left
Staphylococcus aureus [13] = test: Antibacterial activity against methicillin-susceptible Staphylococcus aureus assessed as percent cumulative susceptible isolates at minimum inhibitory concentration of 32 ug/ml by CLSI broth microdilution method; set-up: scale not given: the % may be the effect or the level left; how it was run: as §1
Enterococcus faecium [14] = test: Antibacterial activity against Enterococcus faecium by CLSI M7-A7 broth microdilution method
Enterococcus faecium [15] = test: Antibacterial activity against Enterococcus faecium assessed as percent cumulative susceptible isolates at minimum inhibitory concentration of 32 ug/ml by CLSI broth microdilution method; set-up: scale not given: the % may be the effect or the level left
Enterococcus faecium [16] = test: Antibacterial activity against Enterococcus faecium assessed as percent cumulative susceptible isolates at minimum inhibitory concentration of 0.06 ug/ml by CLSI broth microdilution method; set-up: scale not given: the % may be the effect or the level left
Staphylococcus aureus [17] = test: Antibacterial activity against hospital-associated methicillin-resistant Staphylococcus aureus assessed as percent cumulative susceptible isolates at minimum inhibitory concentration of […] by CLSI broth microdilution method; set-up: scale not given: the % may be the effect or the level left
Pseudomonas aeruginosa [18] = test: Antibacterial activity against Pseudomonas aeruginosa assessed as percent cumulative susceptible isolates at minimum inhibitory concentration of 0.5 ug/ml by CLSI broth microdilution method; set-up: scale not given: the % may be the effect or the level left
Enterobacteriaceae = test: Antibacterial activity against Enterobacteriaceae by CLSI M7-A7 broth microdilution method
Klebsiella pneumoniae [19] = test: Antibacterial activity against Klebsiella pneumoniae assessed as percent cumulative susceptible isolates at minimum inhibitory concentration of 1 ug/ml by CLSI broth microdilution method; set-up: scale not given: the % may be the effect or the level left
Staphylococcus aureus [20] = test: Antibacterial activity against community-associated methicillin-resistant Staphylococcus aureus assessed as percent cumulative susceptible isolates at minimum inhibitory concentration of […] by CLSI broth microdilution method; set-up: scale not given: the % may be the effect or the level left
Klebsiella pneumoniae [21] = test: Antibacterial activity against Klebsiella pneumoniae assessed as percent cumulative susceptible isolates at minimum inhibitory concentration of 32 ug/ml by CLSI broth microdilution method; set-up: scale not given: the % may be the effect or the level left
Staphylococcus aureus [22] = test: Antibacterial activity against methicillin-susceptible Staphylococcus aureus assessed as percent cumulative susceptible isolates at minimum inhibitory concentration of 8 ug/ml by CLSI broth microdilution method; set-up: scale not given: the % may be the effect or the level left
Klebsiella pneumoniae [23] = test: Antibacterial activity against Klebsiella pneumoniae assessed as percent cumulative susceptible isolates at minimum inhibitory concentration of […] by CLSI broth microdilution method; set-up: scale not given: the % may be the effect or the level left
Proteus mirabilis = test: Antibacterial activity against Proteus mirabilis assessed as percent cumulative susceptible isolates at minimum inhibitory concentration of 2 ug/ml by CLSI broth microdilution method; set-up: scale not given: the % may be the effect or the level left
Escherichia coli [24] = test: Antibacterial activity against Escherichia coli assessed as percent cumulative susceptible isolates at minimum inhibitory concentration of 128 ug/ml by CLSI broth microdilution method; set-up: scale not given: the % may be the effect or the level left
Staphylococcus aureus [25] = test: Antibacterial activity against non-levofloxacin susceptible Staphylococcus aureus assessed as percent cumulative susceptible isolates at minimum inhibitory concentration of 2 ug/ml by CLSI broth microdilution method; set-up: scale not given: the % may be the effect or the level left
Acinetobacter baumannii [26] = test: Antibacterial activity against Acinetobacter baumannii assessed as percent cumulative susceptible isolates at minimum inhibitory concentration of 0.5 ug/ml by CLSI broth microdilution method; set-up: scale not given: the % may be the effect or the level left
Enterobacter cloacae [27] = test: Antibacterial activity against Enterobacter cloacae assessed as percent cumulative susceptible isolates at minimum inhibitory concentration of […] by CLSI broth microdilution method; set-up: scale not given: the % may be the effect or the level left
Staphylococcus aureus [28] = test: Antibacterial activity against methicillin-susceptible Staphylococcus aureus assessed as percent cumulative susceptible isolates at minimum inhibitory concentration of 4 ug/ml by CLSI broth microdilution method; set-up: scale not given: the % may be the effect or the level left
Enterobacter cloacae [29] = test: Antibacterial activity against Enterobacter cloacae assessed as percent cumulative susceptible isolates at minimum inhibitory concentration of 4 ug/ml by CLSI broth microdilution method; set-up: scale not given: the % may be the effect or the level left
Pseudomonas aeruginosa [30] = test: Antibacterial activity against Pseudomonas aeruginosa assessed as percent cumulative susceptible isolates at minimum inhibitory concentration of 1 ug/ml by CLSI broth microdilution method; set-up: scale not given: the % may be the effect or the level left
Staphylococcus aureus [31] = test: Antibacterial activity against methicillin-resistant Staphylococcus aureus assessed as percent cumulative susceptible isolates at minimum inhibitory concentration of […] by CLSI broth microdilution method; set-up: scale not given: the % may be the effect or the level left
[32] = tested on: Stenotrophomonas maltophilia; test: Antibacterial activity against Stenotrophomonas maltophilia assessed as percent cumulative susceptible isolates at minimum inhibitory concentration of 2 ug/ml by CLSI broth microdilution method; set-up: scale not given: the % may be the effect or the level left
[33] = tested on: Stenotrophomonas maltophilia; test: Antibacterial activity against Stenotrophomonas maltophilia assessed as percent cumulative susceptible isolates at minimum inhibitory concentration of 0.06 ug/ml by CLSI broth microdilution method; set-up: scale not given: the % may be the effect or the level left
Enterococcus faecalis = test: Antibacterial activity against Enterococcus faecalis assessed as percent cumulative susceptible isolates at minimum inhibitory concentration of 32 ug/ml by CLSI broth microdilution method; set-up: scale not given: the % may be the effect or the level left

COc1c(N2C[C@@H](C)C[C@H](N)C2)ccc2c(=O)c(C(=O)O)cn(C3CC3)c12 [NEMONOXACIN]
MIC50 (Staphylococcus aureus [1]): 4 µg/mL (≈ 10.8 µM) | Activity (Acinetobacter baumannii [2]): 100% | Activity (Staphylococcus aureus [3]): 34.6% | Activity (Enterobacter cloacae [4]): 95.8% | Activity (Staphylococcus aureus [5]): 6.3% | Activity (Acinetobacter baumannii [6]): 93.3% | Activity (Enterococcus faecium [7]): 42.1% | Activity (Escherichia coli [8]): 22.7% | Activity [9]: 33.3% | Activity (Klebsiella oxytoca): 6.3% | Activity (Staphylococcus aureus [10]): 3% | Activity (Staphylococcus aureus [11]): 94.9% | Activity (Staphylococcus aureus [12]): 28% | Activity (Staphylococcus aureus [13]): 100% | MIC90 (Enterococcus faecium [14]): 128 µg/mL (≈ 345 µM) | Activity (Enterococcus faecium [15]): 79% | Activity (Enterococcus faecium [16]): 7.9% | Activity (Staphylococcus aureus [17]): 2% | Activity (Pseudomonas aeruginosa [18]): 14.6% | MIC90 (Enterobacteriaceae): 0.5 µg/mL (≈ 1.35 µM) | Activity (Klebsiella pneumoniae [19]): 86.9% | Activity (Staphylococcus aureus [20]): 60% | Activity (Klebsiella pneumoniae [21]): 98% | Activity (Staphylococcus aureus [22]): 99.2% | Activity (Klebsiella pneumoniae [23]): 68.3% | Activity (Proteus mirabilis): 78.8% | Activity (Escherichia coli [24]): 99.3% | Activity (Staphylococcus aureus [25]): 36.1% | Activity (Acinetobacter baumannii [26]): 86.7% | Activity (Enterobacter cloacae [27]): 83.3% | Activity (Staphylococcus aureus [28]): 98.9% | Activity (Enterobacter cloacae [29]): 93.1% | Activity (Pseudomonas aeruginosa [30]): 51.1% | Activity (Staphylococcus aureus [31]): 16.5% | Activity [32]: 42.3%

C[C@H]1COc2c(N3CCN(C)CC3)c(F)cc3c(=O)c(C(=O)O)cn1c23.C[C@H]1COc2c(N3CCN(C)CC3)c(F)cc3c(=O)c(C(=O)O)cn1c23.O [LEVOFLOXACIN]
Activity [33]: 3.8% | MIC50 (Staphylococcus aureus [1]): ≥ 32 µg/mL | Activity (Acinetobacter baumannii [2]): 100% | Activity (Staphylococcus aureus [3]): 9.4% | Activity (Enterobacter cloacae [4]): 98.6% | Activity (Enterococcus faecalis): 100% | Activity (Acinetobacter baumannii [6]): 93.3% | Activity (Enterococcus faecium [7]): 28.9% | Activity (Escherichia coli [8]): 66.4% | Activity (Klebsiella oxytoca): 93.8% | Activity (Staphylococcus aureus [11]): 91.4% | Activity (Staphylococcus aureus [13]): 100% | Activity (Enterococcus faecium [15]): 100% | Activity (Pseudomonas aeruginosa [18]): 42.3% | MIC90 (Enterobacteriaceae): ≤ 0.06 µg/mL | Activity (Klebsiella pneumoniae [19]): 92.5% | Activity (Staphylococcus aureus [20]): 24% | Activity (Klebsiella pneumoniae [21]): 100% | Activity (Staphylococcus aureus [22]): 93.6% | Activity (Klebsiella pneumoniae [23]): 78.4% | Activity (Acinetobacter baumannii [26]): 86.7% | Activity (Enterobacter cloacae [27]): 90.3% | Activity (Staphylococcus aureus [28]): 92% | Activity (Enterobacter cloacae [29]): 97.2% | Activity (Pseudomonas aeruginosa [30]): 59.9% | Activity (Staphylococcus aureus [31]): 8.7% | Activity [32]: 69.2%
